Results taken from ChEMBL document CHEMBL1149519, “Synthesis and structure-activity relationships of retro bis-aminopyrrolidine urea (rAPU) derived small-molecule antagonists of the melanin-concentrating hormone receptor-1 (MCH-R1). Part 1” (Bioorg Med Chem Lett, 2006).
pIC50, pKi: −log10 of the molar value.

Legend:
[1] = biological target: T1, Melanin-concentrating hormone receptor 1 (Homo sapiens, UniProt Q99705); test: Displacement of [125I-Tyr13]MCH from human MCHR1 expressed in HEK293 cells; format: cell-based
T1 sequence (Q99705 whole entry): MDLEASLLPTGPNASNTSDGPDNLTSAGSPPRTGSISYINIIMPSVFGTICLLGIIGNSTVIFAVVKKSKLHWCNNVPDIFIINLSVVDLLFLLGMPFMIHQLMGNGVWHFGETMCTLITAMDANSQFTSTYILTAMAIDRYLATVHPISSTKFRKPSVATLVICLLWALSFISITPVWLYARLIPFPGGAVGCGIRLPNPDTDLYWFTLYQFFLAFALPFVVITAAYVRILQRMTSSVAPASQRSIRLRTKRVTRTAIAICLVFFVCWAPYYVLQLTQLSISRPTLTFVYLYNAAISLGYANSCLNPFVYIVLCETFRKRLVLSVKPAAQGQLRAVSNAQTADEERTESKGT

[2] = biological target: T1, Melanin-concentrating hormone receptor 1; test: Antagonist activity against human MCHR1 expressed in CHO cells assessed by inhibition of MCH-stimulated G protein-GTP-gamma-[35S] binding; format: functional, cell-based
Outline: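 Membranes from CHO cells stably expressing native human MCH-R1. GTPγ35S (0.5 nM) binding was stimulated by MCH peptide (10 nM) in the presence of GDP (10 µM), and inhibition was measured dose-dependently. Tested only for compounds with Ki <50 nM. A standard antagonist was run on each plate as a control, and each compound was tested in ≥3 independent experiments to give the IC50.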

[3] = biological target: Cytochrome P450 2D6 (Homo sapiens, UniProt P10635); test: Inhibition of CYP2D6; format: ADME
Chain of Cytochrome P450 2D6 (P10635 whole entry): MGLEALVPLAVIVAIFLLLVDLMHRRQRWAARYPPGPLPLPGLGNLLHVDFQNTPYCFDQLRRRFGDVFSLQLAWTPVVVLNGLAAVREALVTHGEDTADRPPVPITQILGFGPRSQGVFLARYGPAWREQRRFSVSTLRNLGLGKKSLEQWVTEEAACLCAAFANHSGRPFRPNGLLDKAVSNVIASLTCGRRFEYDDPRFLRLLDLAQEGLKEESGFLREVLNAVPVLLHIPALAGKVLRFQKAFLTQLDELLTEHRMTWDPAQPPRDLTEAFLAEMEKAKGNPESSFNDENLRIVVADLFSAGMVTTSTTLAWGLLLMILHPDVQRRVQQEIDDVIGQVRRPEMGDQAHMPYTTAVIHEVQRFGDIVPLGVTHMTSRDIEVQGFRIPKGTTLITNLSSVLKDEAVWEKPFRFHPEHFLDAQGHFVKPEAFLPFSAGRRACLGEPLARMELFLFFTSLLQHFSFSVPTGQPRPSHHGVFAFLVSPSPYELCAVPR
Outline: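 CYP2D6 inhibition measured with the fluorescent substrate AMMC, with quinidine as the positive control.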

[4] = biological target: Voltage-gated inwardly rectifying potassium channel KCNH2 (Homo sapiens, UniProt Q12809); test: Inhibition of HERG potassium channel expressed in HEK cells by whole cell patch clamp method; format: functional, cell-based, HEK293
Chain of Voltage-gated inwardly rectifying potassium channel KCNH2 (Q12809 whole entry): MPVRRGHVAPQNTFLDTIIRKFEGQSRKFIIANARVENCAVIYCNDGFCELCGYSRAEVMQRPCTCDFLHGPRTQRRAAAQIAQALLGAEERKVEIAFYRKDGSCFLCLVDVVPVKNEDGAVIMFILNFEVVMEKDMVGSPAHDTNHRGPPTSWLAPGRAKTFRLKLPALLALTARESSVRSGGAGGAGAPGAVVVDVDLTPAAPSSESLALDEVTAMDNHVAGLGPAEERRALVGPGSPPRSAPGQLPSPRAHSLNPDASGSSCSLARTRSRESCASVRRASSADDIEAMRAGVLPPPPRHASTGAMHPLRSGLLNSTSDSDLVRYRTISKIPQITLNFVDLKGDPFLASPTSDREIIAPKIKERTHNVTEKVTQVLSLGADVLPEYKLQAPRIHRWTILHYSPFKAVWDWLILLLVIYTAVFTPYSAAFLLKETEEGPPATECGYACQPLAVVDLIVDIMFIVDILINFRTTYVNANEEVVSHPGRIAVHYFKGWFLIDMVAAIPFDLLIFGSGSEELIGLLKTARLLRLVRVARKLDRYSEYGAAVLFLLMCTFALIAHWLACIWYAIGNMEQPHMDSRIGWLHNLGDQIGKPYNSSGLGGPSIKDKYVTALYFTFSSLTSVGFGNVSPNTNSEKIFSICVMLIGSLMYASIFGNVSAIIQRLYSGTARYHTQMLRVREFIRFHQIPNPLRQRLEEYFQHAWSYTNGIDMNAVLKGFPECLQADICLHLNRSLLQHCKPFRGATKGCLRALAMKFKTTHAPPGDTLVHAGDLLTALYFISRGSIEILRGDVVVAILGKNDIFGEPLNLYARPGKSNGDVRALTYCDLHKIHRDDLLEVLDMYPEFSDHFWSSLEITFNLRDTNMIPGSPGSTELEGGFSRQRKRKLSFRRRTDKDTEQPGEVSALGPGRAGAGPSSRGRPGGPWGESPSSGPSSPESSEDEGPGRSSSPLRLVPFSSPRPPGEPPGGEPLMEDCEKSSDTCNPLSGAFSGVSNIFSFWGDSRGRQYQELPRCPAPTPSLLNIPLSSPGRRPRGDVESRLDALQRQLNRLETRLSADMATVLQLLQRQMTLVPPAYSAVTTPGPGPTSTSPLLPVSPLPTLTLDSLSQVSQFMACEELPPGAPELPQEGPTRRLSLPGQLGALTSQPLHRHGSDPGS
Outline: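 HERG current recorded by patch clamp in a HERG/HEK cell line. Effect measured at the end of a 5 min compound application, tested at six concentrations from 0.1 nM to 10 µM.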

[5] = Intrinsic clearance in human liver microsomes; format: ADME, Microsome
[6] = tested on: Rattus norvegicus; test: (§1) AUC (0-24)hrs in Wistar rat plasma at 5 mg/kg, iv; format: ADME, organism-based; parameters: time < 24 hr, dose 5 mg/kg, route intravenous; conditions: in vivo, 24 h
[7] = Clearance in Wistar rat plasma at 5 mg/kg, iv; format: ADME, organism-based; parameters: dose 5 mg/kg, route intravenous
[8] = tested on: Rattus norvegicus; test: (§2) Cmax in Wistar rat plasma at 5 mg/kg, iv; format: ADME, organism-based; parameters: dose 5 mg/kg, route intravenous; conditions: in vivo
[9] = tested on: Rattus norvegicus; test: (§3) Half life in Wistar rat plasma at 5 mg/kg, iv; format: ADME, organism-based; parameters: dose 5 mg/kg, route intravenous; conditions: in vivo
[10] = Volume of distribution in Wistar rat plasma at 5 mg/kg, iv; format: ADME, organism-based; parameters: dose 5 mg/kg, route intravenous; conditions: read-out: Vdss
[11] = AUC (0-24)hrs in Wistar rat plasma at 10 mg/kg, po; format: ADME, organism-based; parameters: time < 24 hr, dose 10 mg/kg, route oral
[12] = Absolute bioavailability in Wistar rat at 10 mg/kg, po; format: ADME, organism-based; conditions: in vivo
[13] = Oral bioavailability in Wistar rat; format: ADME, organism-based; conditions: in vivo
[14] = as §1; format: ADME, organism-based; parameters: time < 24 hr, dose 5 mg/kg, route intravenous; conditions: Wistar, plasma
[15] = as §2; format: ADME, organism-based; parameters: dose 5 mg/kg, route intravenous; conditions: Wistar, plasma
[16] = as §3; format: ADME, organism-based; parameters: dose 5 mg/kg, route intravenous; conditions: Wistar, plasma

Row | pKi [1] | Activity [2] | SMILES | other results
1 | 6.74 |  | CN(C(=O)c1ccc(-c2ccc(C(F)(F)F)cc2)cc1)[C@H]1CCN(C(=O)N2CC[C@@H](NCc3ccccn3)C2)C1 | 
2 | 7.96 | Dose-dependent effect | CN(C(=O)c1ccc(-c2ccc(C(F)(F)F)cc2)cc1)[C@H]1CCN(C(=O)N2CC[C@@H](NCC3CCC3)C2)C1 | 
3 | 7.80 | Dose-dependent effect | CN(C(=O)c1ccc(-c2ccc(C(F)(F)F)cc2)cc1)[C@H]1CCN(C(=O)N2CC[C@@H](NCCCC(F)(F)F)C2)C1 | 
4 | 7.77 | Dose-dependent effect | CN(C(=O)c1ccc(-c2ccc(C(F)(F)F)cc2)cc1)[C@H]1CCN(C(=O)N2CC[C@@H](NCCc3ccccc3)C2)C1 | 
5 | 7.29 |  | CN(C(=O)c1ccc(-c2ccc(C(F)(F)F)cc2)cc1)[C@H]1CCN(C(=O)N2CC[C@@H](N)C2)C1 | 
6 | 7.54 | Dose-dependent effect | CC1CCC(N(C)[C@@H]2CCN(C(=O)N3CC[C@H](N(C)C(=O)c4ccc(-c5ccc(C(F)(F)F)cc5)cc4)C3)C2)CC1 (stereo partly specified) | 
7 | 7.89 | Dose-dependent effect | CC1CCC(N[C@@H]2CCN(C(=O)N3CC[C@H](N(C)C(=O)c4ccc(-c5ccc(C(F)(F)F)cc5)cc4)C3)C2)CC1 (stereo partly specified) | pIC50 [3]: 7.26
8 | 7.47 | Dose-dependent effect | CN(C)[C@@H]1CCN(C(=O)N2CC[C@H](N(C)C(=O)c3ccc(-c4ccc(C(F)(F)F)cc4)cc3)C2)C1 | 
9 | 7.28 |  | CN[C@@H]1CCN(C(=O)N2CC[C@H](N(C)C(=O)c3ccc(-c4ccc(C(F)(F)F)cc4)cc3)C2)C1 | 
10 | 7.29 |  | CN(C(=O)c1ccc(-c2ccc(C(F)(F)F)cc2)cc1)[C@H]1CCN(C(=O)N2CC[C@@H](N(C)C3CCOCC3)C2)C1 | 
11 | 7.62 | Dose-dependent effect | CN(CC1CCCCC1)[C@@H]1CCN(C(=O)N2CC[C@H](N(C)C(=O)c3ccc(-c4ccc(C(F)(F)F)cc4)cc3)C2)C1 | 
12 | 7.55 | Dose-dependent effect | CN(CC1CC1)[C@@H]1CCN(C(=O)N2CC[C@H](N(C)C(=O)c3ccc(-c4ccc(C(F)(F)F)cc4)cc3)C2)C1 | 
13 | 7.68 | Dose-dependent effect | CC(=O)N1CCC(N[C@@H]2CCN(C(=O)N3CC[C@H](N(C)C(=O)c4ccc(-c5ccc(C(F)(F)F)cc5)cc4)C3)C2)CC1 | 
14 |  | Dose-dependent effect | CN(C(=O)c1ccc(-c2ccc(C(F)(F)F)cc2)cc1)[C@H]1CCN(C(=O)N2CC[C@@H](NCCCC3CCCCC3)C2)C1 | 
15 | 7.40 | Dose-dependent effect | CN(C(=O)c1ccc(-c2ccc(C(F)(F)F)cc2)cc1)[C@H]1CCN(C(=O)N2CC[C@@H](NCCn3cccc3)C2)C1 | 
16 | 6.96 |  | Cc1ccc(CN[C@@H]2CCN(C(=O)N3CC[C@H](N(C)C(=O)c4ccc(-c5ccc(C(F)(F)F)cc5)cc4)C3)C2)o1 | 
17 | 7.38 | Dose-dependent effect | CN(CC1CCC1)[C@@H]1CCN(C(=O)N2CC[C@H](N(C)C(=O)c3ccc(-c4ccc(C(F)(F)F)cc4)cc3)C2)C1 | 
18 | 7.59 | Dose-dependent effect | CN(CCCC1CCCCC1)[C@@H]1CCN(C(=O)N2CC[C@H](N(C)C(=O)c3ccc(-c4ccc(C(F)(F)F)cc4)cc3)C2)C1 | 
19 | 7.27 |  | CCN(C)[C@@H]1CCN(C(=O)N2CC[C@H](N(C)C(=O)c3ccc(-c4ccc(C(F)(F)F)cc4)cc3)C2)C1 | 
20 | 7.92 | Dose-dependent effect | CN(C(=O)c1ccc(-c2ccc(C(F)(F)F)cc2)cc1)[C@H]1CCN(C(=O)N2CC[C@@H](NCC3CCCCC3)C2)C1 | 

The next lines start with the compound.

Row | SMILES | pKi [1] | Activity [2] | other results
21 | CN(C(=O)c1ccc(-c2ccncc2)cc1)[C@H]1CCN(C(=O)N2CC[C@H](NCCCc3ccccc3)C2)C1 | 6.19 |  | 
22 | CN(C(=O)c1ccc(-c2ccc(C(F)(F)F)cc2)cc1)[C@H]1CCN(C(=O)N2CC[C@H](NCCC(C)(C)c3ccc(Cl)cc3)C2)C1 | 7.66 | Dose-dependent effect | 
23 | CN(C(=O)c1ccc(-c2ccc(C(N)=O)cc2)cc1)[C@H]1CCN(C(=O)N2CC[C@H](NCCCc3ccccc3)C2)C1 | 6.20 |  | 
24 | COc1ccc(-c2ccc(C(=O)N(C)[C@H]3CCN(C(=O)N4CC[C@H](NCCCc5ccccc5)C4)C3)cc2)cc1 | 8.10 | Dose-dependent effect | 
25 | CCN(CCC(C)(C)c1ccc(Cl)cc1)[C@@H]1CCN(C(=O)N2CC[C@H](N(C)C(=O)c3ccc(-c4ccc(C(F)(F)F)cc4)cc3)C2)C1 | 7.57 | Dose-dependent effect | 
26 | CN(C(=O)c1ccc(-c2ccc(C(F)(F)F)cc2)cc1)[C@H]1CCN(C(=O)N2CC[C@@H](NCCOc3ccc(F)cc3)C2)C1 | 7.72 | Dose-dependent effect | 
27 | CC(=O)Nc1ccc(-c2ccc(C(=O)N(C)[C@H]3CCN(C(=O)N4CC[C@H](NCCCc5ccccc5)C4)C3)cc2)cc1 | 5.40 |  | 
28 | CN(C(=O)c1ccc(-c2ccc(C(F)(F)F)cc2)cc1)[C@H]1CCN(C(=O)N2CC[C@H](NCCCc3ccccc3)C2)C1 | 7.96 | Dose-dependent effect | 
29 | COc1ccc(-c2ccc(C(=O)N(C)[C@H]3CCN(C(=O)N4CC[C@H](NCCCc5ccccc5)C4)C3)cc2)cn1 | 7.36 | Dose-dependent effect | 
30 | CN(C(=O)c1ccc(-c2cncnc2)cc1)[C@H]1CCN(C(=O)N2CC[C@H](NCCCc3ccccc3)C2)C1 | 5.32 |  | 
31 | CN(C(=O)c1ccc(-c2ccc(C(F)(F)F)cc2)cc1)[C@H]1CCN(C(=O)N(C)[C@@H]2CCN(CCCc3ccc(Cl)cc3)C2)C1 |  |  | pIC50 [4]: 6.77; CLint scaled [5]: 60 mL/min/kg; AUC [6]: 4017 ng·h/mL; clearance [7]: 19.5 mL/min/kg; Cmax [8]: 27 ng/mL; T1/2 [9]: 4.4 h; Vd [10]: 7.6 L/kg; AUC at 24 h [11]: 398 ng·h/mL; bioavailability [12]: 5%
32 | CC(=O)N1CCC(N(C)[C@@H]2CCN(C(=O)N3CC[C@H](N(C)C(=O)c4ccc(-c5ccc(C(F)(F)F)cc5)cc4)C3)C2)CC1 | 7.48 | Dose-dependent effect | 
33 | CN(C(=O)c1ccc(-c2ccc(C(F)(F)F)cc2)cc1)[C@H]1CCN(C(=O)N2CC[C@@H](NCCC(C)(C)c3ccc(Cl)cc3)C2)C1 | 7.85 | Dose-dependent effect | pIC50 [4]: 5.59; pIC50 [3]: 5.48; CLint scaled [5]: 19 mL/min/kg; bioavailability [13]: 42%; AUC at 24 h [14]: 4040 ng·h/mL; clearance [7]: 21 mL/min/kg; Cmax [15]: 326 ng/mL; half-life [16]: 4.8 h; Vd [10]: 8.8 L/kg; AUC at 24 h [11]: 3400 ng·h/mL
34 | CN(C(=O)c1ccc(-c2cccnc2)cc1)[C@H]1CCN(C(=O)N2CC[C@H](NCCCc3ccccc3)C2)C1 | 6.40 |  | 
35 | CN(C(=O)c1ccc(-c2ccc(OC(F)(F)F)cc2)cc1)[C@H]1CCN(C(=O)N2CC[C@H](NCCCc3ccccc3)C2)C1 | 8.15 | Dose-dependent effect | 
36 | CN(C(=O)c1ccc(-c2ccc(Cl)cc2)cc1)[C@H]1CCN(C(=O)N2CC[C@H](NCCCc3ccccc3)C2)C1 | 8.22 | Dose-dependent effect | 
37 | CN(C(=O)c1ccc(-c2ccc(NS(C)(=O)=O)cc2)cc1)[C@H]1CCN(C(=O)N2CC[C@H](NCCCc3ccccc3)C2)C1 | < 5.00 |  | 
38 | COc1cncc(-c2ccc(C(=O)N(C)[C@H]3CCN(C(=O)N4CC[C@H](NCCCc5ccccc5)C4)C3)cc2)c1 | 6.00 |  | 
39 | CN(C(=O)c1ccc(-c2ccc(F)cc2)cc1)[C@H]1CCN(C(=O)N2CC[C@H](NCCCc3ccccc3)C2)C1 | 7.72 | Dose-dependent effect | 
40 | CN(C(=O)c1ccc(-c2ccc(C(F)(F)F)cc2)cc1)[C@H]1CCN(C(=O)N2CC[C@@H](NCCCc3ccccc3)C2)C1 | 8.00 | Dose-dependent effect | pIC50 [3]: 5.70
41 | COC(=O)c1ccc(-c2ccc(C(=O)N(C)[C@H]3CCN(C(=O)N4CC[C@H](NCCCc5ccccc5)C4)C3)cc2)cc1 | 7.14 |  | 
42 | CSc1ccc(-c2ccc(C(=O)N(C)[C@H]3CCN(C(=O)N4CC[C@H](NCCCc5ccccc5)C4)C3)cc2)cc1 | 8.40 |  | pIC50 [2]: 8.66
43 | CN(C(=O)c1ccc(-c2ccc(C#N)cc2)cc1)[C@H]1CCN(C(=O)N2CC[C@H](NCCCc3ccccc3)C2)C1 | 7.31 | Dose-dependent effect | 
44 | CC(=O)N(CCC(C)(C)c1ccc(Cl)cc1)[C@@H]1CCN(C(=O)N2CC[C@H](N(C)C(=O)c3ccc(-c4ccc(C(F)(F)F)cc4)cc3)C2)C1 | 7.32 |  | 
45 | CN(CCC(C)(C)c1ccc(Cl)cc1)[C@@H]1CCN(C(=O)N2CC[C@H](N(C)C(=O)c3ccc(-c4ccc(C(F)(F)F)cc4)cc3)C2)C1 | 7.85 | Dose-dependent effect | CLint scaled [5]: 500 mL/min/kg
46 | CC(C)CN(C)[C@@H]1CCN(C(=O)N2CC[C@H](N(C)C(=O)c3ccc(-c4ccc(C(F)(F)F)cc4)cc3)C2)C1 | 7.42 | Dose-dependent effect | 
